SENP7 inh: inhibitors of human SENP7 protease; AID 434973; recombinant SENP7, Z-RLRGG-aminoluciferin luminescence, 40 min; inhibition, % at 5 µM; 330,000 tested, 1.5% active;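 active means inhibition above about 50% at the single test dose, limit read from the data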;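 further: plate controls were DMSO with enzyme for no effect and no enzyme buffer wells for full effect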
SENP1 inh: SENP1 (human) catalytic domain inhibition; Q9P0U3; recombinant SENP1 catalytic domain, CyPet-SUMO1-YPet FRET cleavage; inhibition, % at 10 µM; 360,000 tested, 0.21% active;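 active means inhibition at least 30% at 10 µM, raw YFP signal under a set limit, fluorescence ratio 0.5 to 1.5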;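 further: 0% = enzyme with DMSO and 100% = no enzyme wells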
Target sequence (Q9P0U3 419-644 limits assumed): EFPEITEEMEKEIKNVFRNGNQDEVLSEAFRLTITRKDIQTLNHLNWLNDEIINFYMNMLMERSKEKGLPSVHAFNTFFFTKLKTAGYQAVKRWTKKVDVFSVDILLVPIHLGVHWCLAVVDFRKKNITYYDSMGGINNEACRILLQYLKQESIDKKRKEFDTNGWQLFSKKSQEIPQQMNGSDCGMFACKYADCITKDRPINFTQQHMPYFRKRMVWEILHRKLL
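System: Recombinant human SENP1 catalytic domain, His6-tagged | Incubation: Enzyme reaction for 50 min at room temperature, dark | Medium: Tris pH 8 with BME, BSA, NP40 and catalase | Also added: 25 nM SUMO1 FRET substrate | Compound: 10 µM single point, 0.5% DMSO | Measured by: FRET fluorescence in CFP and YFP emission channels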
SENP8 block-1: blocks human SENP8 cleavage of Nedd8 substrate; Q96LD8; recombinant SENP8, Nedd8 substrate fluorescence; inhibition, % at 20 µM; 360,000 tested, 0.64% active; AID 602440; in the data active means inhibition mostly above about 40%, no sharp cut-off; inactive means mostly below about 27%
Target sequence (Q96LD8 whole entry, looked up): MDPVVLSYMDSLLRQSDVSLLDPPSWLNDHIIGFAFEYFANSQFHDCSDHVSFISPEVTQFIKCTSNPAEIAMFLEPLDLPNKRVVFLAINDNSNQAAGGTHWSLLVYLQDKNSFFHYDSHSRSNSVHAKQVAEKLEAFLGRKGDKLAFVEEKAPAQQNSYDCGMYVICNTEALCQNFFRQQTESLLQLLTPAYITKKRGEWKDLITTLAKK
Platelet DG rel: platelet dense granule release activity; human platelet-rich plasma, SFLLRN dense granule ATP release, luminescence; inhibition, %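 (compounds screened at 7.5 µM in platelet-rich plasma)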; 300,000 tested, 0.22% active; AID 1663;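 active means mean replicate score, as percent of positive control, at or above 50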
SENP8 block-2: blocks the human protease SENP8 | purified SENP8, Z-RLRGG-aminoluciferin cleavage, luminescence | 330,000 tested, 1.2% active | inhibition, % at 10 µM | Q96LD8 | AID 2540; in the data active means inhibition above about 50%
SENP6 block: blocks the human protease SENP6; 330,000 tested, 1.8% active; inhibition, % at 10 µM; Q9GZR1; Recombinant SENP6 catalytic domain, aminoluciferin luminescence;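 active means inhibition above about 50% at the single tested dose, limit read from the data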;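 further: plate controls were DMSO wells with enzyme for no effect and DMSO wells lacking enzyme for full effect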
SENP8 conf: human SENP8 inhibition, confirmed; shares compounds with SENP7 inh; AID 488912; inhibition, % at 12.5 µM; Recombinant SENP8, Z-RLRGG-aminoluciferin luminescence, 60 min; 6,200 tested, 40% active;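 active means mean inhibition across replicates above about 50%, limit read from the data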
SENP6 conf: human SENP6 inhibition, confirmed; shares compounds with SENP7 inh; 6,200 tested, 58% active; inhibition, % at 12.5 µM; recombinant SENP6, Z-RLRGG-aminoluciferin luminescence; AID 488915
SENP7 confirm: confirmation of human SENP7 protease inhibitors | shares compounds with SENP7 inh | recombinant SENP7, Z-RLRGG-aminoluciferin luminescence, 40 min | inhibition, % at 12.5 µM | 6,200 tested, 69% active
Casp3 SENP sel: inhibits human caspase-3 in SENP selectivity test; shares compounds with SENP7 inh; purified caspase-3, Z-DEVD-aminoluciferin luminescence, 60 min; inhibition, % at 12.5 µM; 6,200 tested, 60% active;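 active means mean inhibition above about 50%, limit read from the data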;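 further: plate controls were enzyme with DMSO for no effect and wells without caspase-3 for full effect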
SENP luc ctr: luminescence interference (SENP counter-screen); 6,200 tested, 39% active; inhibition, % at 12.5 µM; AID 488919; shares compounds with SENP7 inh; Pre-incubated SENP8/Z-RLRGG-aminoluciferin, luciferase luminescence interference;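 active means mean inhibition above about 50% when retested at one dose, limit read from the data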;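 further: plate controls were DMSO wells with completed reaction for no effect and substrate without enzyme for full effect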
Numbers without * were called inactive. The list is not random: actives were taken first. Their share in the collection is about 2.6%.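 How the source made its calls, unless noted: active means mean inhibition above about 50% in the one-dose retest (limit read from the data); inactive means the rest.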

CC(=O)Nc1nc(-c2ccc3c(c2)OCO3)cs1 was read as SENP7 inh 41, SENP1 inh 1, SENP8 block-1 27, Platelet DG rel 13, SENP8 block-2 9, SENP6 block 52*, SENP8 conf 27, SENP6 conf 24, SENP7 confirm 56*, Casp3 SENP sel 52* and SENP luc ctr 22.
`S=C(NCc1ccco1)N1CCN(Cc2ccc(Cl)cc2Cl)CC1` gave SENP7 inh 1, SENP1 inh -7, SENP8 block-1 4, Platelet DG rel 0, SENP8 block-2 -1 and SENP6 block -11.
Cc1cccc(-c2cnn(-c3ccccc3)c2N)c1 was read as SENP7 inh 66*, SENP1 inh -1, SENP8 block-1 7, Platelet DG rel 6, SENP8 block-2 44, SENP6 block 50*, SENP8 conf 42, SENP6 conf 42, SENP7 confirm 81*, Casp3 SENP sel 64* and SENP luc ctr 64*.
`Cc1cccc(C(=O)Nc2sc3c(c2C(=O)O)CCCC3)c1` gave SENP7 inh 70*, SENP1 inh 2, SENP8 block-1 -83, Platelet DG rel -2, SENP8 block-2 93*, SENP6 block 93*, SENP8 conf 97*, SENP6 conf 98*, SENP7 confirm 102*, Casp3 SENP sel 95* and SENP luc ctr 79*.
COc1ccc(Cc2nc3ccc(C(=O)NCCc4ccccn4)cc3o2)cc1OC was read as SENP7 inh -1, SENP1 inh 1, SENP8 block-1 -1, Platelet DG rel -5, SENP8 block-2 -7 and SENP6 block 5.
For CN(C)c1ccc(C=Nc2cnn(C)c2C(N)=O)cc1 the results were SENP7 inh 77*, SENP1 inh -63, SENP8 block-1 -49, SENP8 block-2 68*, SENP6 block 73*, SENP8 conf 10, SENP6 conf 45, SENP7 confirm 78*, Casp3 SENP sel 62* and SENP luc ctr 24.
Screening O=C(Cn1c(=O)c2cccn2c2ccccc21)NCCCN1CCCCC1 returned SENP7 inh 3, SENP1 inh 0, SENP8 block-1 8, Platelet DG rel 23, SENP8 block-2 6 and SENP6 block -2.
`O=C(COC(=O)c1ccccc1Cl)NC1CCCCCC1` gave SENP7 inh 8, SENP1 inh 2, SENP8 block-1 18, SENP8 block-2 -11 and SENP6 block 8.
`C=CCOc1ccc(/C=C/C(=O)OCC(=O)NCc2cccs2)cc1` gave SENP7 inh -2, SENP1 inh -1, SENP8 block-1 -6, Platelet DG rel -3, SENP8 block-2 -18 and SENP6 block -16.
Screening O=C(Nc1cccc(Cl)c1)Nc1ccccc1C(=O)O returned SENP7 inh 100*, SENP1 inh 5, SENP8 block-1 -217, Platelet DG rel 75*, SENP8 block-2 97*, SENP6 block 99*, SENP8 conf 98*, SENP6 conf 101*, SENP7 confirm 104*, Casp3 SENP sel 99* and SENP luc ctr 100*.
`CC(C)(C)NC(=S)N1CCC2CC1c1c(Cl)cccc12` (stereo not given) gave SENP1 inh -1 and SENP8 block-1 1.
Screening CCCc1ccc(OCc2ccc(C(=O)N/N=C/c3cccnc3)o2)cc1 returned SENP7 inh -6, SENP1 inh 3, SENP8 block-1 11, Platelet DG rel -3, SENP8 block-2 -7 and SENP6 block 0.
For CS/C(N)=N/C(=S)Nc1cccc(Cl)c1 the results were SENP7 inh 21, SENP1 inh 2, SENP8 block-1 22, Platelet DG rel -13, SENP8 block-2 5, SENP6 block 58*, SENP8 conf 72*, SENP6 conf 68*, SENP7 confirm 88*, Casp3 SENP sel 57* and SENP luc ctr 76*.
`Oc1c(Br)cc(C2N=C(c3ccccc3)NO2)cc1Br` (stereo not given) gave SENP7 inh 9, SENP1 inh 3, SENP8 block-1 -26, Platelet DG rel 4, SENP8 block-2 81*, SENP6 block 98*, SENP8 conf -21, SENP6 conf 88*, SENP7 confirm 96*, Casp3 SENP sel 79* and SENP luc ctr 91*.
COc1ccc(C)cc1NC(=O)CCNC(=O)Cn1cnc2ccccc2c1=O was read as SENP7 inh 3, SENP1 inh 1, SENP8 block-1 10, Platelet DG rel 0, SENP8 block-2 0 and SENP6 block -2.
For Cc1ccc(Nc2n[nH]c(C)c2[N+](=O)[O-])cc1 the results were SENP7 inh -3, SENP1 inh 3, SENP8 block-1 25, Platelet DG rel -13, SENP8 block-2 -11 and SENP6 block -7.
For O=C(Nc1cccc(-c2ccc(N3CCCCC3)nn2)c1)c1ccc(Br)o1 the results were SENP7 inh 83*, SENP1 inh -3, SENP8 block-1 -42, Platelet DG rel 17, SENP8 block-2 76*, SENP6 block 89*, SENP8 conf 73*, SENP6 conf 79*, SENP7 confirm 94*, Casp3 SENP sel 82* and SENP luc ctr 60*.
`O=C(Cc1ccccc1)Nc1ccc(N2CCCCC2)cc1` gave SENP7 inh 64*, SENP1 inh 1, SENP8 block-1 18, Platelet DG rel 37, SENP8 block-2 54*, SENP6 block 39, SENP8 conf -4, SENP6 conf 44, SENP7 confirm 77*, Casp3 SENP sel 73* and SENP luc ctr 0.
Screening CCCCn1c(N)c(N(CCOC)C(=O)c2ccc(-c3ccccc3)cc2)c(=O)[nH]c1=O returned SENP7 inh 1, SENP1 inh -7, SENP8 block-1 -20, Platelet DG rel 3, SENP8 block-2 5 and SENP6 block -7.

Bioassay records (PubChem)
